Source: PubChem BioAssay (several laboratories)
An excerpt weighted towards active compounds, which were near 6.4% of everything screened.
GRIN3A LBD mod – modulators (binders) of human NR3A ligand-binding domain; Tm shift relative to glycine control, % at 25 µM; 340,000 compounds, 2.5% hits; NR3A LBD differential scanning fluorimetry, Tm shift; 0% = protein alone, 100% = glycine-bound protein; AID 1259313;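 active = melting temperature shift of at least 10% of the positive control shift, at one fixed dose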
MPTP inh – inhibitors of mitochondrial permeability transition pore | isolated mouse mitochondria, Ca2+ swelling absorbance, 30 min | inhibition, % at 10 µM | 360,000 compounds, 1.4% hits | AID 602449;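 active = inhibition of 50% or more, scaled per plate between neutral and stimulator controls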
EBV gp42 block – blocks Epstein-Barr virus glycoprotein 42 binding. Q1HVG2. Fluorescence polarization binding assay, mP read-out. inhibition, % (tested at 21.74 µM). 220,000 compounds, 0.42% hits. AID 1085; in the data active = inhibition above about 50%
Target sequence (Q1HVG2 whole entry, looked up): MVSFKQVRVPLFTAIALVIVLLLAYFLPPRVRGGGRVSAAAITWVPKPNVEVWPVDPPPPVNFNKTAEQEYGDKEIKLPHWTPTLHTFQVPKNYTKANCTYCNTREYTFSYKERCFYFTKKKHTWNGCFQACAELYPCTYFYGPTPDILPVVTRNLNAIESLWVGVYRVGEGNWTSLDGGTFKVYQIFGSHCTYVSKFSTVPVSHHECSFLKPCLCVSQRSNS
CHOP inh – blocks CHOP induction under ER stress; CHO-K1 CHOP-promoter luciferase, tunicamycin-induced, 15-18 h; inhibition, % at 10 µM; 220,000 compounds, 3.8% hits; AID 2732;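 active = compounds that reduced the stress-induced luciferase reporter signal by more than about 70% of percent inhibition, limit read from the data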
Tb MetRS inh – Trypanosoma brucei MetRS inhibition. AID 624268. purified T. brucei MetRS, ATP depletion, Kinase-Glo luminescence. 360,000 compounds, 0.4% hits. inhibition, % at 11.9 µM;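 active = inhibition above a per-plate cutoff of the control wells' mean inhibition plus 3 SD, cut at about 5.5% in these data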
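Dosing: 11.9 µM compound single dose, 0.9% DMSO; Assay system: purified T. brucei MetRS enzyme; Measured by: Kinase-Glo luciferase luminescence reporting remaining unconsumed ATP; Schedule: 15 min plus 2 h at 25 °C.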
WT yeast gro inh – growth inhibition of WT yeast, mitochondrial fusion screen. mitochondrial fusion phenotypic screen, WT strain. 190,000 compounds, 2.1% hits. inhibition, % at 10 µM; in the data active = inhibition above about 58%; tested in S. cerevisiae
A number is an active result; n = inactive; x = no result given.

SMILES	GRIN3A LBD mod	MPTP inh	EBV gp42 block	CHOP inh	Tb MetRS inh	WT yeast gro inh
CC(=O)c1sc2nc(-c3cccs3)ccc2c1N	22	n	n	n	n	n
CN(C)S(=O)(=O)c1ccc(C(=O)NCC2CC2(Cl)Cl)cc1 (stereo not given)	n	n	x	x	n	x
C/C(CC1CC(COCC(C)C)OC1=O)=N\NC(N)=S (stereo not given)	n	n	n	n	n	n
Cc1ccc(NCc2nnc(SCC(=O)N3CCCc4ccccc43)o2)c(C)c1	n	n	n	74.7	n	n
S=C1SCCN1Cc1ccccc1	n	n	x	x	n	x
CCN(CC)c1nc(-c2cccc(OC)c2O)nc2ccccc12	n	n	n	88.1	n	n
CCCN(CCC)c1nc(-c2ccccn2)nc2ccccc12	n	n	x	x	n	x
CN1C(=O)c2cccc3c(S(=O)(=O)NCCc4ccccc4)ccc1c23	16	n	x	x	n	x
O=C(Nc1cc(S(=O)(=O)N2CCOCC2)ccc1O)c1ccc(NS(=O)(=O)c2ccc(Cl)s2)cc1	19	n	n	n	n	n
c1ccc(Oc2cc(-c3ccccc3)nc(-c3ccccc3)n2)cc1	n	n	n	n	n	n
CC1CN(C2=Nc3cccc4cccc2c34)CC(C)O1 (stereo not given)	n	n	n	n	n	n
Cc1ccc(NC(=O)c2cc(-c3ccccc3)nn2-c2ccccc2)cc1	n	n	n	n	n	66
CCOC(=O)C(/C=C(\C#N)C(=O)OCC)=C(/N)N1CCN(c2c(C)cccc2C)CC1	n	n	n	n	n	n
COc1ccc2[nH]c(C(=O)NCCN3CCOCC3)cc2c1	n	n	n	n	n	x
COC(=O)c1ccc(NC(=O)Nc2ccc(OC)c(OC)c2)cc1	21	n	n	n	n	n
COc1cccc(C(=O)NCCSc2ccc(F)cc2)c1	n	n	n	n	n	n
COc1cccc(/C=N/Nc2cc(-n3nc(C)cc3-c3ccccc3)ncn2)c1O	n	n	n	91.9	n	n
CCOC(=O)c1sc(NC(=O)c2cccnc2)c(C#N)c1C	n	n	n	n	n	n
O=C(Nc1cccc(Br)c1)c1ccc2nc(N3C(=O)CCC3=O)sc2c1	13.8	n	n	n	n	n
O=C(Nc1ccccc1C(=O)O)c1cc(S(=O)(=O)N2CCOCC2)cs1	n	n	n	n	n	n
NS(=O)(=O)c1ccc(CCNC(=O)C2CCC(CNS(=O)(=O)c3ccc(Br)s3)CC2)cc1 (stereo not given)	13	n	n	n	n	n
CCOC(=O)c1sc(NC(=O)CSc2nnc(Cc3ccccc3)o2)c(C#N)c1C	n	n	n	n	n	n
Cc1ncc2c(n1)NC(=O)NC2	n	n	x	x	n	x
COc1ccc(C(=O)NCC(=O)OCC(=O)N2N=C(c3ccc(Cl)cc3)CC2c2ccco2)cc1OC (stereo not given)	11	n	n	n	n	n
Cc1nc2cc(NS(=O)(=O)c3c(C)c(C)cc(C)c3C)ccc2s1	n	n	n	n	n	68.5
SMILES	GRIN3A LBD mod	MPTP inh	EBV gp42 block	CHOP inh	Tb MetRS inh	WT yeast gro inh
c1ccc(Nc2ncnc3sc4c(c23)CCC4)cc1	n	n	n	n	n	n
NC(=O)CC(NC(=O)Cc1ccc(Br)cc1)c1ccc(NCc2ccc(F)c(F)c2)c([N+](=O)[O-])c1 (stereo not given)	n	n	n	76	n	x
CSc1ccc(CNc2ccc(C)c(C)c2)cc1	n	n	n	91.6	n	n
CC(C)OC(=O)CSc1nc2c(c(C3CC=CCC3)c1C#N)CCC2 (stereo not given)	n	n	n	n	n	n
O=C(Nc1cccc(S(=O)(=O)N2CCCC2)c1)c1ccco1	n	n	x	x	n	x
O=C1c2cccc3c(N4CCCCC4)ccc(c23)C(=O)N1c1cccc(O)c1	n	n	n	72	n	n
CCOC(=O)C1CCCN(c2nc3ccccc3nc2C(C#N)C(=O)OCC)C1 (stereo not given)	n	n	n	n	n	n
N/C(=N\OC(=O)/C=C/c1ccccc1)c1cccnc1	20	n	n	n	n	n
O=C(COC(=O)C1CC(=O)N(Cc2ccccc2)C1)Nc1ccc([N+](=O)[O-])cc1Br (stereo not given)	x	n	x	x	n	x
